Usually IC50 stands for the concentration at which inhibition is half-maximal.

We go through one molecule from ChEMBL document CHEMBL5030534, “Discovery of Novel Anti-Breast-Cancer Inhibitors by Synergistically Antagonizing Microtubule Polymerization and Aryl Hydrocarbon Receptor Expression” (J Med Chem, 2021).

The nature of this assay: Antiproliferative activity against human MCF7/ADR cells assessed as reduction in cell viability incubated for 48 hrs by MTT assay. Particulars: MCF7, 48 h. In kind it is functional, cell-based. The procedure, abridged: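 Cells seeded at 5 × 10³ per well, incubated overnight, then exposed to a range of compound concentrations for 48 h. MTT added for 4 h, medium replaced with DMSO, absorbance read at 570 nm. Three independent runs.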
A general note: Tetrazolium dyes change colour on reduction, which living cells bring about.

Each structure is given as a SMILES string.

For `Cc1nc(N(C)c2ccc3c(c2)cc(C)n3C)c2ccccc2n1`, the IC50 was determined as 0.9 nM.
